{"source": "ChEMBL document CHEMBL4251566", "about": "(Eur J Med Chem, 2018)", "key": {"[1]": {"system": "Ramos", "experiment": "Antiproliferative activity against human Ramos cells at 1.25 to 40 uM by CCK-8 assay", "assay_type": "functional, cell-based", "conditions": "TDE = time-dependent effect", "outline": "(§1)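 CCK-8 viability assay. Cells were seeded at 3000/well in RPMI-1640 with 10% FBS at 37 °C, 5% CO2, for 4 h before treatment. Exposure was 72 h at five concentrations (1.25, 5, 10, 20, 40 µM), each in five replicates. Absorbance was read at 450 nm. IC50 came from dose-response curves, as the mean of at least three separate experiments.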"}, "[2]": {"molecular_target": "T1, Tyrosine-protein kinase BTK (Homo sapiens, UniProt Q06187)", "T1 sequence (Q06187 whole entry)": "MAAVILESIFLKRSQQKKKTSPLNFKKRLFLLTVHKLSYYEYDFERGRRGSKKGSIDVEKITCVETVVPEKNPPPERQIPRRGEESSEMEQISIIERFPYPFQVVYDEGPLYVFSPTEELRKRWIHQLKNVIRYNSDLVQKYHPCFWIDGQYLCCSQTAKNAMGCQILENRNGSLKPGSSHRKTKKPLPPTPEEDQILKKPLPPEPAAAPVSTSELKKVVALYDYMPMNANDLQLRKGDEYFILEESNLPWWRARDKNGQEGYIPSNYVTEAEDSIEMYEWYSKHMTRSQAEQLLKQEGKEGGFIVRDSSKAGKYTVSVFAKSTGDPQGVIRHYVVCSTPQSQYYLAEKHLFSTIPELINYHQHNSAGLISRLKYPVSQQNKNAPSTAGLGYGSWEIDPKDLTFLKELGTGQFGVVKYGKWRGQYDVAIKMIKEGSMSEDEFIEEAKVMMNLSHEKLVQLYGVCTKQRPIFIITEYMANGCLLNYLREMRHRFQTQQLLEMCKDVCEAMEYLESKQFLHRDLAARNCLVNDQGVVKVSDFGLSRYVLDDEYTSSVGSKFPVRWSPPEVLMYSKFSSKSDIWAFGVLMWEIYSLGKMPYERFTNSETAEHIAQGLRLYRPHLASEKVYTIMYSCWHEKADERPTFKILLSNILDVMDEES", "experiment": "Inhibition of recombinant full-length N-terminal His-tagged human BTK expressed in baculovirus infected Sf9 insect cells using Poly(4:1 Glu,Tyr) peptide substrate incubated for 60 mins by ADP-Glo luminescence assay"}, "[3]": {"system": "Ramos", "experiment": "Induction of apoptosis in human Ramos cells assessed as late apoptotic cells at 20 uM after 72 hrs by Annexin V-FITC/propidium iodide staining based flow cytometry (reference value: 0.5%)", "assay_type": "functional"}, "[4]": {"system": "Ramos", "experiment": "Antitumor activity against human Ramos cells xenografted in CB17/SCID mouse assessed as tumor growth inhibition at 60 mg/kg, po qd for 14 days", "assay_type": "functional", "conditions": "336 h, read-out: TGI", "outline": "(§2)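 Female CB17/SCID mice, 5–6 weeks old and 20–25 g, received 3×10⁶ Ramos cells in 0.1 mL PBS subcutaneously in the right axilla. From day 3 after implantation, dosing was oral at 30 or 60 mg/kg for 14 days; vehicle controls got oral 25% PEG-400. Tumor volume was A×B²/2 from caliper diameters. Tumor weight was taken at sacrifice, and body weight was tracked. n = 5.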"}, "[5]": {"molecular_target": "T1, Tyrosine-protein kinase BTK", "experiment": "Inhibition of BTK phosphorylation in human NAMALWA cells after 48 hrs by immunoblot analysis", "assay_type": "cell-based", "outline": "(§3)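 Namalwa cells were treated with 1, 5 or 10 µM for 48 h. Lysates were cleared at 14,000 g for 15 min at 4 °C, and 50 µg of protein was run on 8–12% SDS-PAGE and transferred to PVDF. Membranes were blocked in 5% milk for 2 h and incubated with primary antibody overnight at 4 °C. Detection was by ECL, with band IOD normalized to β-actin.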"}, "[6]": {"system": "Ramos", "experiment": "Antiproliferative activity against human Ramos cells assessed as inhibition of cell viability at 20 uM after 72 hrs by CCK-8 assay", "assay_type": "functional", "outline": "as §1"}, "[7]": {"molecular_target": "T2, Tyrosine-protein kinase JAK3 (Homo sapiens, UniProt P52333)", "T2 sequence (P52333 whole entry)": "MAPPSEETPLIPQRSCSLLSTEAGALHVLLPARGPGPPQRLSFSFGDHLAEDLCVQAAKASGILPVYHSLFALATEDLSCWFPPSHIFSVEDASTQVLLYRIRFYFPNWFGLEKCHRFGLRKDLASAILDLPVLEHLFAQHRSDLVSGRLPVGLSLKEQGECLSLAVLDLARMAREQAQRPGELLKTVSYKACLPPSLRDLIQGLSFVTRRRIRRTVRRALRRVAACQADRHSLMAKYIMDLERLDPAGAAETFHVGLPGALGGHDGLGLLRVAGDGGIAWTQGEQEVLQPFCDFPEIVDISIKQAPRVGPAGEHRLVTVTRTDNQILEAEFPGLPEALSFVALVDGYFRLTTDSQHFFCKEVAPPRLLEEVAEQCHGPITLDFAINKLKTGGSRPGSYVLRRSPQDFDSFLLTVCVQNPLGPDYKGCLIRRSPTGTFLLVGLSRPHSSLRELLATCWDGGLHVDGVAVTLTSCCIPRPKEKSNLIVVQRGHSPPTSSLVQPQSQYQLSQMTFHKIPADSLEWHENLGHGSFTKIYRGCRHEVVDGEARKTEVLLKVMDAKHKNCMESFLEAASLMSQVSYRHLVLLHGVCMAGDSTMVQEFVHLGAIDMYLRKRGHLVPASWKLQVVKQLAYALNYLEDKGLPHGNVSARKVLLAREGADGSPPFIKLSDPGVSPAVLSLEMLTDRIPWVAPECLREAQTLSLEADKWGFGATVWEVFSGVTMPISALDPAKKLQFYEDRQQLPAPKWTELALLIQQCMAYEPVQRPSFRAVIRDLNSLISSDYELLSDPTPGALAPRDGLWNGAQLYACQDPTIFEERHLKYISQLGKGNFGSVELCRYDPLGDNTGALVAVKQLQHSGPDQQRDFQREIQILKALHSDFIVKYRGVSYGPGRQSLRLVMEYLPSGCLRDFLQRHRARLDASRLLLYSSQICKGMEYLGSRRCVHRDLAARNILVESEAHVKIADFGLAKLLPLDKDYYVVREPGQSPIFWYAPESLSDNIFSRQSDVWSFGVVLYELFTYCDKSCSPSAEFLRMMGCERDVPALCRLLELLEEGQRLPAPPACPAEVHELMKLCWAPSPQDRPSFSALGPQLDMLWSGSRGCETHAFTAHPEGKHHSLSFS", "experiment": "Inhibition of recombinant N-terminal GST-tagged human JAK3 (781 to end residues) expressed in baculovirus infected Sf9 insect cells using Poly(4:1 Glu,Tyr) peptide substrate incubated for 60 mins by ADP-Glo luminescence assay", "outline": "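ADP-Glo luminescent kinase assay. The kinase reaction ran 60 min at room temperature in 1× kinase buffer. ADP-Glo reagent was added to stop the reaction and deplete ATP, followed by 40 min at room temperature. Detection reagent then converted ADP to ATP for a luciferase readout, followed by 30 min at room temperature. Luminescence was integrated over 0.5–1 s, and IC50 came from curve fitting.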"}, "[8]": {"system": "Ramos", "experiment": "Antiproliferative activity against human Ramos cells after 72 hrs by CCK-8 assay"}, "[9]": {"system": "Ramos", "experiment": "Induction of apoptosis in human Ramos cells assessed as early apoptotic cells at 20 uM after 72 hrs by Annexin V-FITC/propidium iodide staining based flow cytometry (reference value: 0.0%)", "assay_type": "functional"}, "[10]": {"system": "Ramos", "experiment": "Induction of apoptosis in human Ramos cells assessed as early apoptotic cells at 5 uM after 72 hrs by Annexin V-FITC/propidium iodide staining based flow cytometry (reference value: 0.0%)", "assay_type": "functional"}, "[11]": {"system": "Ramos", "experiment": "Induction of apoptosis in human Ramos cells assessed as necrotic cells at 20 uM after 72 hrs by Annexin V-FITC/propidium iodide staining based flow cytometry (reference value: 0.7%)", "assay_type": "functional"}, "[12]": {"molecular_target": "T3, Tyrosine-protein kinase JAK3 (Homo sapiens) (UniProt P52333)", "T3 sequence (whole entry)": "T2 sequence (P52333 whole entry)", "experiment": "Inhibition of JAK3 in human NAMALWA cells assessed as reduction in STAT3 phosphorylation after 48 hrs by immunoblot analysis", "assay_type": "cell-based", "outline": "as §3"}, "[13]": {"system": "Ramos", "experiment": "Induction of apoptosis in human Ramos cells assessed as necrotic cells at 10 uM after 72 hrs by Annexin V-FITC/propidium iodide staining based flow cytometry (reference value: 0.7%)", "assay_type": "functional"}, "[14]": {"system": "Ramos", "experiment": "Induction of apoptosis in human Ramos cells assessed as early apoptotic cells at 10 uM after 72 hrs by Annexin V-FITC/propidium iodide staining based flow cytometry (reference value: 0.0%)", "assay_type": "functional"}, "[15]": {"system": "Raji", "experiment": "Antiproliferative activity against human Raji cells after 72 hrs by CCK-8 assay", "assay_type": "functional, cell-based", "outline": "as §1"}, "[16]": {"system": "Ramos", "experiment": "Antitumor activity against human Ramos cells xenografted in po dosed CB17/SCID mouse assessed as reduction in tumor growth administered as qd for 14 days", "assay_type": "functional, organism-based", "outline": "as §2"}, "[17]": {"system": "Ramos", "experiment": "Antitumor activity against human Ramos cells xenografted in CB17/SCID mouse assessed as tumor growth inhibition at 30 mg/kg, po qd for 14 days", "assay_type": "functional", "conditions": "336 h, read-out: TGI", "outline": "as §2"}}, "note": "pIC50: −log10 of the molar value.", "data": [{"smiles": "C=CC(=O)Nc1cccc(Nc2nc(Nc3ccc(OCC(=O)N4CCOCC4)c(Cl)c3)ncc2Cl)c1", "values": [{"measurement": "Activity", "setting": "[1]", "result": "Tde"}, {"measurement": "pIC50", "setting": "[2]", "result": 9.10}, {"measurement": "Activity", "setting": "[3]", "result": 14.4, "unit": "%"}, {"measurement": "inhibition in vivo at 60 mg/kg", "setting": "[4]", "result": 36.6, "unit": "%"}, {"measurement": "inhibition", "setting": "[5]", "result": "Dose-dependent effect"}, {"measurement": "inhibition at 20 µM", "setting": "[6]", "result": 91, "unit": "%"}, {"measurement": "pIC50", "setting": "[7]", "result": 8.08}, {"measurement": "pIC50", "setting": "[8]", "result": 5.61}, {"measurement": "Activity", "setting": "[9]", "result": 65.1, "unit": "%"}, {"measurement": "Activity", "setting": "[10]", "result": 54.8, "unit": "%"}, {"measurement": "Activity", "setting": "[11]", "result": 0.4, "unit": "%"}, {"measurement": "inhibition", "setting": "[12]", "result": "Dose-dependent effect"}, {"measurement": "Activity", "setting": "[13]", "result": 1.1, "unit": "%"}, {"measurement": "Activity", "setting": "[14]", "result": 59, "unit": "%"}, {"measurement": "pIC50", "setting": "[15]", "result": 5.05}, {"measurement": "TGI", "setting": "[16]", "result": "Dose-dependent effect"}, {"measurement": "inhibition in vivo at 30 mg/kg", "setting": "[17]", "result": 24.4, "unit": "%"}]}, {"smiles": "C=CC(=O)Nc1cccc(Nc2nc(Nc3ccc(OCCCN4CCOCC4)cc3)ncc2Cl)c1", "values": [{"measurement": "Activity", "setting": "[1]", "result": "Tde"}, {"measurement": "pIC50", "setting": "[2]", "result": 9.22}, {"measurement": "Activity", "setting": "[3]", "result": 18.6, "unit": "%"}, {"measurement": "inhibition in vivo at 60 mg/kg", "setting": "[4]", "result": 47.5, "unit": "%"}, {"measurement": "inhibition", "setting": "[5]", "result": "Dose-dependent effect"}, {"measurement": "inhibition at 20 µM", "setting": "[6]", "result": 91, "unit": "%"}, {"measurement": "pIC50", "setting": "[7]", "result": 9.08}, {"measurement": "pIC50", "setting": "[8]", "result": 5.31}, {"measurement": "Activity", "setting": "[9]", "result": 61.6, "unit": "%"}, {"measurement": "Activity", "setting": "[10]", "result": 50.8, "unit": "%"}, {"measurement": "Activity", "setting": "[11]", "result": 3.5, "unit": "%"}, {"measurement": "inhibition", "setting": "[12]", "result": "Dose-dependent effect"}, {"measurement": "Activity", "setting": "[13]", "result": 2.7, "unit": "%"}, {"measurement": "Activity", "setting": "[14]", "result": 67.6, "unit": "%"}, {"measurement": "pIC50", "setting": "[15]", "result": 5.03}, {"measurement": "TGI", "setting": "[16]", "result": "Dose-dependent effect"}, {"measurement": "inhibition in vivo at 30 mg/kg", "setting": "[17]", "result": 36.6, "unit": "%"}]}]}
